ChEMBL document CHEMBL1137687, “Anti-HIV evaluation of benzo[d]isothiazole hydrazones” (Eur J Med Chem, 2009)

Legend:
[1] = tested on: Human immunodeficiency virus 1; experiment: Antiviral activity against wild type HIV1 3B assessed as protection as protection against virus-induced cytopathogenicity after 4 days by MTT assay; assay type: functional; details: Human immunodeficiency virus 1, 3B, 96 h
Procedure, shortened: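 HIV-1 IIIB from supernatants of persistently infected H9/IIIB cells. MT-4 cells, 1 × 10⁴ per well in RPMI 1640 with 10% FCS, exposed to serial compound dilutions (100 mM DMSO stock diluted in medium). Virus inoculum sized in CCID₅₀ to give complete cytopathogenicity by day 4. Incubated at 37 °C, then viability read by MTT. EC₅₀ taken as concentration giving 50% protection from virus-induced cytopathogenicity.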

[2] = tested on: Human immunodeficiency virus 1; experiment: Antiviral activity against NNRTI-resistant HIV1 with reverse transcriptase Y181C mutation in human MT4 cells assessed as protection against virus-induced cytopathogenicity after 4 days by MTT assay; assay type: functional, organism-based; details: Human immunodeficiency virus 1, MT4, 96 h
Procedure, shortened: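 Y181C virus (NIH N119) came from an AZT-sensitive clinical isolate passaged in CEM then MT-4 cells with nevirapine; stock 1.2×10⁸ CCID50/mL. It infected 1×10⁴ MT-4 cells/well (RPMI 1640, 10% FCS, 37 °C, 5% CO2) with compound dilutions from 100 mM DMSO stock, at a dose giving full cytopathogenicity by day 4. Readout MTT; EC50 = 50% protection.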

[3] = tested on: Human immunodeficiency virus 1; experiment: Antiviral activity against NNRTI-resistant HIV1 3B with reverse transcriptase K103N+Y181C mutation in human MT4 cells assessed as protection against virus-induced cytopathogenicity after 4 days by MTT assay; assay type: functional, organism-based; details: Human immunodeficiency virus 1, 3B, MT4, 96 h
Procedure, shortened: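 MT-4 cells (RPMI 1640, 10% FCS, 37 °C, 5% CO2), 1×10⁴/well, with compound serial dilutions from 100 mM DMSO stock, infected with K103N+Y181C virus (NIH A17, from IIIB passaged in H9 cells with BI-RG 587; stock 2.1×10⁷ CCID50/mL) at dose giving full cytopathogenicity by day 4. MTT viability; EC50 = 50% protection.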

[4] = Cytotoxicity against mock-infected human MT4 cells after 4 days by MTT assay; assay type: cell-based
Procedure, shortened: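 Mock-infected MT-4 cells, 1 × 10⁴ per well in RPMI 1640 with 10% FCS, 37 °C, 5% CO₂. Exposed to serial compound dilutions from a 100 mM DMSO stock diluted in medium, in parallel with the antiviral assay. Viability read by MTT. CC₅₀ taken as concentration reducing viability of mock-infected cells by 50%.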

[5] = tested on: Human immunodeficiency virus 1; experiment: Antiviral activity against NNRTI-resistant HIV1 3B with reverse transcriptase K103R+V179D+P225H mutation in human MT4 cells assessed as protection against virus-induced cytopathogenicity after 4 days by MTT assay; assay type: functional, organism-based; details: Human immunodeficiency virus 1, 3B, MT4, 96 h
Procedure, shortened: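 K103R+V179D+P225H (EFV^R) virus, from IIIB passaged in MT-4 cells under efavirenz; stock 4.0×10⁷ CCID50/mL. Added to 1×10⁴ MT-4 cells/well (RPMI 1640, 10% FCS, 37 °C, 5% CO2) with compound dilutions from 100 mM DMSO stock, amount causing complete cytopathogenicity at day 4. Viability by MTT; EC50 = concentration giving 50% protection.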

| Compound | EC50 [1] [µM] | EC50 [2] [µM] | EC50 [3] [µM] | CC50 at 96 h [4] [µM] | EC50 [5] [µM] |
| --- | --- | --- | --- | --- | --- |
| O=c1c2ccccc2sn1/N=C/c1ccco1 | > 18 | > 18 | > 18 | 18 | > 18 |
| O=c1c2ccccc2sn1/N=C/c1ccc2c(c1)OCO2 | > 17 | > 17 | > 17 | 17 | > 17 |
| Cc1ccc2sn(/N=C/c3cccc(F)c3)c(=O)c2c1 | > 30 | > 30 | > 30 | 30 | > 30 |
| Cc1ccc2sn(/N=C/c3ccccc3F)c(=O)c2c1 | > 18 | > 18 | > 18 | 18 | > 18 |
| COc1cc(/C=N/n2sc3ccccc3c2=O)ccc1O | > 15 | > 15 | > 15 | 15 | > 15 |
| O=c1c2ccccc2sn1/N=C/c1ccccc1O | > 18 | > 18 | > 18 | 18 | > 18 |
| O=c1c2ccccc2sn1/N=C/c1cccc([N+](=O)[O-])c1 | 36 | 13 | 57 | > 100 | 11 |
| Cc1ccc2sn(/N=C/c3cccc([N+](=O)[O-])c3)c(=O)c2c1 | 48 | 32 | 83 | > 100 | 18 |
| Cc1ccc2sn(/N=C/c3ccc([N+](=O)[O-])cc3)c(=O)c2c1 | > 100 | ≥ 100 | > 100 | > 100 | 72 |
| Cc1ccc2sn(/N=C/c3ccc4c(c3)OCO4)c(=O)c2c1 | 33 | 33 | 47 | > 100 | 20 |
| COc1ccc(/C=N/n2sc3ccc(C)cc3c2=O)cc1 | > 55 | > 55 | > 55 | 55 | > 55 |
| Cc1ccc2sn(/N=C/c3ccccc3O)c(=O)c2c1 | > 30 | > 30 | > 30 | 30 | > 30 |
| Cc1ccc2sn(/N=C/c3cccc(O)c3)c(=O)c2c1 | > 16 | > 16 | > 16 | 16 | 8.4 |
| Cc1ccc2sn(/N=C/c3ccc(O)c(O)c3)c(=O)c2c1 | > 49 | > 49 | > 49 | 49 | > 49 |
| COc1cc(/C=N/n2sc3ccc(C)cc3c2=O)ccc1O | > 16 | > 16 | > 16 | 16 | > 16 |
| O=c1c2ccccc2sn1/N=C/c1cccc(Cl)c1 | 100 | ≥ 100 | ≥ 100 | > 100 | 68 |
| O=c1c2ccccc2sn1/N=C/c1ccc(Cl)cc1 | > 26 | ≥ 11 | > 26 | 26 | 2.9 |
| Cc1ccc2sn(/N=C/c3ccco3)c(=O)c2c1 | > 18 | > 18 | > 18 | 18 | > 18 |
| Cc1ccc2sn(/N=C/C=C/c3ccccc3)c(=O)c2c1 | > 19 | > 19 | > 19 | 19 | > 19 |
| COc1ccc(/C=N/n2sc3ccccc3c2=O)cc1 | > 19 | > 19 | > 19 | 19 | > 19 |
| O=c1c2ccccc2sn1/N=C/C=C/c1ccccc1 | > 18 | > 18 | > 18 | 18 | > 18 |
| Cc1ccc2sn(/N=C/c3ccccc3)c(=O)c2c1 | ≥ 33 | ≥ 33 | > 44 | 44 | ≥ 33 |

| Compound | EC50 [1] [µM] | EC50 [2] [µM] | EC50 [3] [µM] | CC50 at 96 h [4] [µM] | EC50 [5] [µM] |
| --- | --- | --- | --- | --- | --- |
| O=c1c2ccccc2sn1/N=C/c1ccccc1 | 11 | > 17 | > 17 | 17 | 8.6 |
| O=c1c2ccccc2sn1/N=C/c1ccccc1F | ≥ 11 | > 20 | > 20 | 20 | > 20 |
| O=c1c2ccccc2sn1/N=C/c1ccc(F)cc1 | 4.4 | > 17 | > 17 | 17 | ≥ 17 |
| O=c1c2ccccc2sn1/N=C/c1ccc(O)cc1O | > 21 | > 21 | > 21 | 21 | > 21 |
| O=c1c2ccccc2sn1/N=C/c1ccc(O)c(O)c1 | > 44 | > 44 | > 44 | 44 | > 44 |
| Cc1ccc2sn(/N=C/c3ccc(F)cc3)c(=O)c2c1 | > 15 | > 15 | > 15 | 15 | 7.3 |
| O=c1c2ccccc2sn1/N=C/c1ccc([N+](=O)[O-])cc1 | 45 | 29 | 36 | > 100 | 33 |
| O=c1c2ccccc2sn1/N=C/c1ccc([N+](=O)[O-])cc1[N+](=O)[O-] | > 100 | – | > 100 | > 100 | > 100 |
| Cc1ccc2sn(/N=C/c3ccccc3Cl)c(=O)c2c1 | 82 | 100 | > 100 | > 100 | 79 |
| Cc1ccc2sn(/N=C/c3cccc(Cl)c3)c(=O)c2c1 | > 59 | > 59 | > 59 | 59 | 25 |
| Cc1ccc2sn(/N=C/c3ccccc3[N+](=O)[O-])c(=O)c2c1 | > 100 | > 100 | > 100 | > 100 | 100 |
| CCCCCCCCCCC/C=N/n1sc2ccc(C)cc2c1=O | > 19 | > 19 | > 19 | 19 | > 19 |
| O=c1c2ccccc2sn1/N=C/c1ccc(O)cc1 | > 18 | > 18 | > 18 | 18 | 8.4 |
| CCCCCCCCCCC/C=N/n1sc2ccccc2c1=O | > 17 | > 17 | > 17 | 17 | > 17 |
| Cc1ccc2sn(/N=C/c3ccc(Cl)cc3)c(=O)c2c1 | 24 | 22 | 33 | 57 | 11 |
| Cc1ccc2sn(/N=C/c3ccc(O)cc3)c(=O)c2c1 | > 23 | > 23 | > 23 | 23 | ≥ 23 |
| Cc1ccc2sn(/N=C/c3ccc([N+](=O)[O-])cc3[N+](=O)[O-])c(=O)c2c1 | > 100 | > 100 | > 100 | > 100 | > 100 |
| O=c1c2ccccc2sn1/N=C/c1cccc(F)c1 | > 15 | > 15 | > 15 | 15 | 9 |
| O=c1c2ccccc2sn1/N=C/c1cccc(O)c1 | > 15 | > 15 | > 15 | 15 | > 15 |
| O=c1c2ccccc2sn1/N=C/c1ccccc1[N+](=O)[O-] | 19 | 20 | 33 | 68 | 20 |
| O=c1c2ccccc2sn1/N=C/c1ccccc1Cl | 20 | 26 | > 47 | 47 | 24 |
